Test results taken from ChEMBL document CHEMBL1932980, “Structure-activity relationships of 2-amino-3-aroyl-4-[(4-arylpiperazin-1-yl)methyl]thiophenes. Part 2: Probing the influence of diverse substituents at the phenyl of the arylpiperazine moiety on allosteric enhancer activity at the A₁ adenosine receptor” (Bioorg Med Chem, 2012).

Experiments:
[1] = biological target: T1, Adenosine receptor A1 (Homo sapiens) (UniProt P30542); assay: Allosteric enhancer activity at recombinant human A1 adenosine receptor expressed in CHO cells assessed as change in forskolin-induced cAMP production at 0.01 uM after 6 mins by radioimmunoassay; format: functional, cell-based
T1 sequence (whole entry): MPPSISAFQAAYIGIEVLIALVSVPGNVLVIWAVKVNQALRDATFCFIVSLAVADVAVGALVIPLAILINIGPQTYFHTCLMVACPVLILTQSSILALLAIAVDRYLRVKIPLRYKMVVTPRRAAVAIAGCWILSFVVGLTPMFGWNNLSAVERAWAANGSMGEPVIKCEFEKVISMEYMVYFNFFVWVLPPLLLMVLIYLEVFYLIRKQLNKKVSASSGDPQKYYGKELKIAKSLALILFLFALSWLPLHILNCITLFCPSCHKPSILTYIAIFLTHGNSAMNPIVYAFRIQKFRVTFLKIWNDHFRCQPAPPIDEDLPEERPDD
How it was run: (§1)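 hA1CHO cells (about 8000 fmol/mg protein) thawed from low-passage stocks, grown in Ham's F-12 with 10% FBS and G-418, then plated 48 h. Test compound at 0.01, 0.1, 1 or 10 µM with CPA (0.05–0.1 nM) for 6 min at 36 °C. Stopped with HCl (final 50 mM). cAMP in acidified extracts measured by radioimmunoassay. Reference enhancer run in each experiment. Four experiments per concentration.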

[2] = biological target: T1, Adenosine receptor A1 (Homo sapiens); assay: Allosteric enhancer activity at recombinant human A1 adenosine receptor expressed in CHO cells assessed as change in forskolin-induced cAMP production at 0.1 uM after 6 mins by radioimmunoassay; format: functional, cell-based; how it was run: as §1
[3] = biological target: T1, Adenosine receptor A1 (Homo sapiens); assay: Allosteric enhancer activity at recombinant human A1 adenosine receptor expressed in CHO cells assessed as change in forskolin-induced cAMP production at 1 uM after 6 mins by radioimmunoassay; format: functional, cell-based; how it was run: as §1
[4] = biological target: T1, Adenosine receptor A1 (Homo sapiens); assay: Allosteric enhancer activity at recombinant human A1 adenosine receptor expressed in CHO cells assessed as change in forskolin-induced cAMP production at 10 uM after 6 mins by radioimmunoassay; format: functional, cell-based; how it was run: as §1
[5] = biological target: T1, Adenosine receptor A1 (Homo sapiens); assay: Displacement of [3H]DPCPX from recombinant human A1 adenosine receptor expressed in CHO cells at 10 uM after 120 mins by scintillation counting; format: cell-based
How it was run: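 Membranes from hA1CHO cells incubated with 1 nM [3H]DPCPX in 50 mM Tris–HCl pH 7.4 at 25 °C for 120 min. Compound added from a 100-fold DMSO stock, so 1% DMSO final, also present in controls. Bound ligand separated on GF/B filters and counted by scintillation. Result given as % of control specific binding.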

[6] = biological target: Adenosine receptor A2a (Homo sapiens) (UniProt P29274); assay: Displacement of [3H]ZM241385 from recombinant human A2A adenosine receptor expressed in CHO cells at 10 uM after 60 mins by scintillation counting; format: cell-based
Chain of Adenosine receptor A2a (Homo sapiens) (P29274 whole entry): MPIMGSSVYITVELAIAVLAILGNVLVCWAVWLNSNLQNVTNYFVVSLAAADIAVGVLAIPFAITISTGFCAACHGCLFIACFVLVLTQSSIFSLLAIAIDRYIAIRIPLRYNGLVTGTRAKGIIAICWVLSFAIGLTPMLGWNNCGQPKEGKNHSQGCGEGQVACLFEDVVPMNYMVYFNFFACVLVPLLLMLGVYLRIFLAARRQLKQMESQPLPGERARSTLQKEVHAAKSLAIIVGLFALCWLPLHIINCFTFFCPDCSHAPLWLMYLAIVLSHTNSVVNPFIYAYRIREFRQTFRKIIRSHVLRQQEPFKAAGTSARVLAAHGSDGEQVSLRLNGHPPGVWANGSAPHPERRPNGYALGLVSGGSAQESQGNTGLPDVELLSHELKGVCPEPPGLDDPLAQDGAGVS
How it was run: (§2)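 Membranes from hA2ACHO cells incubated with 1 nM [3H]ZM 241385 in 50 mM Tris–HCl, 10 mM MgCl2, pH 7.4 at 4 °C for 60 min. Compound added from a 100-fold DMSO stock, 1% DMSO final, also in controls. Separated by GF/B filtration and counted by scintillation. Result given as % of control specific binding.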

[7] = biological target: T2, Adenosine receptor A3 (Homo sapiens) (UniProt P0DMS8); assay: Displacement of [3H]MRE3008F20 from recombinant human A3 adenosine receptor expressed in CHO cells at 10 uM after 120 mins by scintillation counting; format: cell-based
T2 sequence (whole entry): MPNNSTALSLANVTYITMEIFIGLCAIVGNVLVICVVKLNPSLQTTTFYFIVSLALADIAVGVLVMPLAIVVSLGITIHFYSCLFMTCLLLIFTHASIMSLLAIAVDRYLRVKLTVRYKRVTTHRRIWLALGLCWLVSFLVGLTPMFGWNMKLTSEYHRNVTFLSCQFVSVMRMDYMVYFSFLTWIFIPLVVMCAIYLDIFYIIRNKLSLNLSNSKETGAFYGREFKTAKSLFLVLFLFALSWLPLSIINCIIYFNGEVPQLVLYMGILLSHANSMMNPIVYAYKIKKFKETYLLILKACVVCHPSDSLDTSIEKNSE
How it was run: as §2, with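 “from hA3CHO” for “from hA2ACHO”, “with 2” for “with 1”, “nM [3H]MRE 3008F20” for “nM [3H]ZM 241385”, “MgCl2, 1 mM EDTA,” for “MgCl2,”, “for 120” for “for 60”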

[8] = biological target: T1, Adenosine receptor A1 (Homo sapiens); assay: Binding affinity to recombinant human A1 adenosine receptor allosteric site expressed in CHO cells assessed as [3H]CCPA Bmax shift at 10 uM after 90 mins relative to control; format: cell-based
How it was run: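 Saturation binding of [3H]CCPA (0.05–20 nM) to hA1CHO membranes. Membranes pretreated with adenosine deaminase 3 UI/mL for 30 min at 37 °C. Run in triplicate, 90 min at 25 °C, in 50 mM Tris–HCl pH 7.4, with or without test compound at final 10 µM. Nonspecific binding taken with 1 µM R-PIA. Bmax fitted by LIGAND. Shift is the fold of Bmax increase over control.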

[9] = biological target: T1, Adenosine receptor A1 (Homo sapiens); assay: Binding affinity to recombinant human A1 adenosine receptor allosteric site expressed in CHO cells assessed as [3H]DPCPX Bmax shift at 10 uM after 90 mins relative to control; format: cell-based
How it was run: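 Saturation binding of [3H]DPCPX (0.05–20 nM) to hA1CHO membranes, run in triplicate, 90 min at 25 °C, in 50 mM Tris–HCl pH 7.4, with or without test compound at final 10 µM. Nonspecific binding taken with 1 µM DPCPX. KD and Bmax fitted by LIGAND. Shift is the fold of Bmax increase over control.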

[10] = biological target: T1, Adenosine receptor A1 (Homo sapiens); assay: Binding affinity to recombinant human A1 adenosine receptor allosteric site expressed in CHO cells assessed as potentiation of CCPA-induced [3H]DPCPX displacement at 10 uM after 90 mins relative to control; format: cell-based
How it was run: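 Competition of CCPA (0.01 nM–1 µM) against 1 nM [3H]DPCPX on hA1CHO membranes, run in triplicate, 90 min at 25 °C, in 50 mM Tris–HCl pH 7.4, with or without test compound at 10 µM. Nonspecific binding taken with 1 µM DPCPX. Ki by Cheng–Prusoff. Shift = Ki(CCPA)/Ki(CCPA + 10 µM compound).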

Row | Structure (SMILES) | Activity [1] [%] | Activity [2] [%] | Activity [3] [%] | Activity [4] [%] | inhibition [5] [%] | inhibition [6] [%] | inhibition [7] [%] | fold change (FC) [8] | fold change (FC) [9] | fold change (FC) [10]
1 | Nc1scc(CN2CCN(c3cc(Cl)ccc3Cl)CC2)c1C(=O)c1ccc(Cl)cc1 | 13 | -6.2 | -42 | -62 | 0 | 0 | 1 | 3.2 | 0.9 | 2.8
2 | Nc1scc(CN2CCN(c3cc(Cl)cc(Cl)c3)CC2)c1C(=O)c1ccc(Cl)cc1 | -1 | -22 | -69 | -74 | 1 | 0 | 1 | 5.8 | 1 | 4.5
3 | Nc1scc(CN2CCN(c3cccnc3)CC2)c1C(=O)c1ccc(Cl)cc1 | 3.2 | 3.4 | -2.7 | -23 | 0 | 0 | 0 | 1.3 | 0.9 | 1.4
4 | Nc1scc(CN2CCN(c3ccc(C(F)(F)F)cc3)CC2)c1C(=O)c1cccc(C(F)(F)F)c1 | -12 | -11 | -27 | -47 | 0 | 0 | 0 | 4.4 | 1 | 3.4
5 | Nc1scc(CN2CCN(c3c(F)cccc3F)CC2)c1C(=O)c1cccc(C(F)(F)F)c1 | 2.1 | 1.3 | 1.3 | 4 | 0 | 0 | 0 | 1.1 | 0.9 | 1.2
6 | Nc1scc(CN2CCN(c3ccc(Cl)c(Cl)c3)CC2)c1C(=O)c1ccc(Cl)cc1 | -1.2 | -13 | -60 | -62 | 1 | 0 | 3 | 4.6 | 1 | 3.8
7 | Nc1scc(CN2CCN(c3ccc(F)cc3F)CC2)c1C(=O)c1ccc(Cl)cc1 | 0 | -17 | -66 | -82 | 1 | 0 | 0 | 6.1 | 1 | 4.8
8 | CC(C)N1CCN(Cc2csc(N)c2C(=O)c2ccc(Cl)cc2)CC1 | -1 | 3.6 | 7.3 | -7.4 | 0 | 0 | 0 | 1.1 | 0.9 | 1.2
9 | Nc1scc(CN2CCN(c3cccc(F)c3)CC2)c1C(=O)c1cccc(C(F)(F)F)c1 | -11 | -12 | -35 | -62 | 0 | 0 | 0 | 6 | 1.1 | 4.7
10 | Nc1scc(CN2CCN(Cc3ccc(F)cc3)CC2)c1C(=O)c1ccc(Cl)cc1 | 2.2 | -3.9 | -34 | -82 | 0 | 0 | 1 | 3.7 | 0.9 | 3.1
11 | Nc1scc(CN2CCN(c3c(Cl)cccc3Cl)CC2)c1C(=O)c1ccc(Cl)cc1 | 15 | 0 | -2.2 | -47 | 0 | 0 | 1 | 3.3 | 0.9 | 2.9
12 | Nc1scc(CN2CCN(c3ccc(Cl)cc3F)CC2)c1C(=O)c1ccc(Cl)cc1 | -9.2 | -9.4 | -57 | -81 | 0 | 0 | 1 | 5.3 | 1 | 4.3
13 | Nc1scc(CN2CCN(c3ccc(Cl)c(C(F)(F)F)c3)CC2)c1C(=O)c1ccc(Cl)cc1 | -2.5 | -12 | -47 | -60 | 0 | 0 | 3 | 5.7 | 1 | 4.5
14 | Nc1scc(CN2CCN(c3ccccc3F)CC2)c1C(=O)c1ccc(Cl)cc1 | 2.1 | -1 | -9.2 | -15 | 4 | 0 | 0 | 1.1 | 1 | 1.4
15 | Nc1scc(CN2CCN(C3CCCCCC3)CC2)c1C(=O)c1ccc(Cl)cc1 | 2.9 | 13 | 3.7 | -25 | 0 | 0 | 0 | 1.1 | 0.9 | 1.2
16 | Nc1scc(CN2CCN(CC(=O)c3ccc(Cl)cc3)CC2)c1C(=O)c1ccc(Cl)cc1 | -5 | 1 | -25 | -62 | 0 | 1 | 0 | 1.4 | 0.9 | 1.4
17 | Nc1scc(CN2CCN(c3c(F)cccc3F)CC2)c1C(=O)c1ccc(Cl)cc1 | -12 | -23 | -65 | -80 | 1 | 1 | 4 | 6.3 | 1.1 | 5
